Shown are actives, neighbours in structure and some others; about 1.8% of the full set was active somewhere.
NPY-Y1 antag: antagonists of human neuropeptide Y receptor Y1 | P25929 | HEK293-CNG Y1 cells, membrane potential fluorescence; NPY at EC95, then isoproterenol | inhibition, % at 3.6 µM | 1% of 200,000 active | AID 1040;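 active means inhibition above the campaign mean inhibition of all tested compounds plus 3 SD, cut at about 20% in these data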;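 further: 0% = DMSO wells given NPY plus isoproterenol and 100% = isoproterenol alone without NPY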
Target sequence (P25929 whole entry, looked up): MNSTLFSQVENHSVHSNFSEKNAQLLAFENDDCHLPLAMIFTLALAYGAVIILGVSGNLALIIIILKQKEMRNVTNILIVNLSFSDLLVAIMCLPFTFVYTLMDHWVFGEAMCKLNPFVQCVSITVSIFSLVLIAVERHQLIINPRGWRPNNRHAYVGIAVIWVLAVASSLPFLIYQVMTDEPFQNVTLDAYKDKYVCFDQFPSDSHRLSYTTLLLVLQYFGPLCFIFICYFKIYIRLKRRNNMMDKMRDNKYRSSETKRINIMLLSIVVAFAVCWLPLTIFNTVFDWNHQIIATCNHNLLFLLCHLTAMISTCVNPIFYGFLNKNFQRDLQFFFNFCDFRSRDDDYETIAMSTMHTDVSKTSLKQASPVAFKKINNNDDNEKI
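Assay system: HEK293 Y1/CNG channel cell line; Doses: single compound dose of 3.6 µM, 0.4% DMSO; Timing: dye 3 h, compound 60 min room temperature, stimulation 45 min; Technique: Membrane-potential fluorescent dye readout; Measure: % inhibition of NPY effect.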
NPY-Y2 PAM-ag: potentiators or agonists of human neuropeptide Y receptor Y2 | cells expressing NPY-Y2, potentiator/agonist read-out | activation, % at 3.6 µM | 0.45% of 220,000 active | AID 1359; in the data active means activation above about 27%;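 further: cells stimulated with NPY near EC25 plus isoproterenol at EC100; 0% = vehicle plus submaximal agonist and 100% = vehicle plus saturating agonist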
NPY1 pot ag: potentiates or activates human NPY-Y1 receptor; NPY-Y1 expressing cells, potentiator/agonist activation; 0.37% of 220,000 active; P25929; activation, % at 3.6 µM; in the data active means activation above about 33%, passing the limit was not always enough;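 further: cells stimulated with NPY at EC10 then isoproterenol at EC100; 0% = low agonist plus stimulus and 100% = saturating agonist plus stimulus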
NPY-Y2 antag: blocks the human neuropeptide Y Y2 receptor; NPY-Y2 expressing cells, antagonist mode; 0.99% of 140,000 active; P49146; AID 793; inhibition, % at 2.7 µM; in the data active means inhibition above about 17%;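 further: 0% = vehicle with agonist challenge and 100% = reference antagonist with challenge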
* hit, by the source's call; · = no result given.

SMILES | NPY-Y1 antag | NPY-Y2 PAM-ag | NPY1 pot ag | NPY-Y2 antag
COc1ccccc1NC(=O)CSCC(N)=O | -1.5 | -3.6 | -0.9 | 1.0
COc1ccc2[nH]c(C)c(C(=O)CN3CCOCC3)c2c1 | -9.1 | 11.3 | 3.2 | 0.3
CC(CCc1ccccc1)NC(=O)COC(=O)c1ccc(S(C)(=O)=O)c([N+](=O)[O-])c1 (stereo unspecified) | -5.9 | 52.2* | 66.4* | ·
CSc1nnc2c3ccccc3n(Cc3ccccc3)c2n1 | 9.5 | -13.2 | 0.4 | 5.6
CCN(CC)CC(O)COc1ccccc1C(=O)CCc1ccccc1 (stereo unspecified) | 2.5 | 39.3* | 51.4* | 8.3
Cc1ccc(N=C2SC(C(=O)Nc3ccc(OC(F)(F)F)cc3)C(N)=C2C(=O)Nc2c(C)cc(C)cc2C)cc1 (stereo unspecified) | 2.2 | 37.0* | 29.2 | -2.1
CC(C)(C)NC[C@H](O)COc1nsnc1N1CCOCC1 | -10.7 | 103.6* | 118.1* | 0.9
Brc1ccc(-c2csc(/N=C/N3CCOCC3)n2)cc1 | 35.1* | -11.9 | -23.4 | 8.3
COc1cc2c(cc1OC)CN(c1nc(CN3CCCCC3)nc3sc4c(c13)CCCC4)CC2 | 23.3* | -14.7 | -68.7 | 20.4*
O=C1NCC(COCC2CC=CCC2)O1 (stereo unspecified) | 4.2 | 4.9 | -9.5 | 2.5
CCc1nc(Nc2ccc3c(c2)OCO3)c2oc3ccccc3c2n1 | 2.5 | 10.0 | -20.6 | 2.4
N=c1c2c(ncn1Cc1ccco1)Oc1ccc3ccccc3c1C2c1ccccc1 (stereo unspecified) | 39.5* | 5.0 | -10.9 | 32.5*
N#Cc1ccc(CSc2nnc(Cc3cccs3)n2Cc2ccco2)cc1 | 23.4* | -23.2 | -34.1 | 17.0
Cc1ccc(C(=O)/C=C/N(C)C)cn1 | · | 13.4 | 8.2 | ·
CC(C)CCn1c(Cl)nc2c1c(=O)n(C)c(=O)n2C | -3.1 | 8.3 | -4.3 | 3.2
O=[N+]([O-])c1cnn(-c2nc(-c3ccco3)cc(C(F)(F)F)n2)c1 | -1.2 | 7.9 | -3.1 | ·
CCOC(=O)c1cnc(-n2cc(C)cn2)nc1Nc1ccccc1OC | 0.6 | -9.8 | -36.3 | 2.2
Nc1ccc(N=Nc2ccccc2)c2ccccc12 | · | 56.4* | 49.6* | ·
COc1ccc(CNCC(O)COc2cccc3c2OC(C)(C)C3)cc1 (stereo unspecified) | -8.5 | 95.1* | 106.2* | ·
O=C(NCc1cccs1)C(=O)c1c[nH]c2ccccc12 | 9.1 | 11.6 | -1.7 | ·
O=S(=O)(Nc1ccc2oc(-c3ccccc3)nc2c1)c1ccccc1 | 8.6 | 11.3 | -2.8 | 3.8
Cc1nc(SCC(=O)NCc2ccco2)c2c3c(sc2n1)CCCC3 | 25.4* | -17.0 | -10.5 | 23.7*
CC(Sc1nnc(-c2ccc(Cl)cc2Cl)n1Cc1ccccc1)C(=O)Nc1nccs1 (stereo unspecified) | 25.9* | -0.9 | 10.0 | 29.3*
COc1ccc(Nc2nc(-c3ccc(OC)cc3)cs2)cc1 | 1.7 | 10.1 | -5.5 | ·
Cc1ccc(Cn2c(-c3nonc3N)nc3ccccc32)cc1 | 23.4* | -8.1 | -41.2 | 20.8*
SMILES | NPY-Y1 antag | NPY-Y2 PAM-ag | NPY1 pot ag | NPY-Y2 antag
COc1cc(OC)c(OC)cc1CN1CCCC(C(=O)c2sccc2C)C1 (stereo unspecified) | · | -32.0 | 11.7 | ·
CCC(C(=O)Nc1cccc(C(F)(F)F)c1)c1ccccc1 (stereo unspecified) | 20.3* | -13.9 | -6.5 | 7.0
COc1ccc(Cn2c(SCc3cc(C)ccc3C)nc3cc(OC)c(OC)cc3c2=N)cc1 | 47.1* | 12.6 | -34.3 | 55.0*
Cc1cccc(/C(N)=N/OC(=O)CCCN2C(=O)c3ccccc3C2=O)c1 | 29.2* | -18.3 | -29.9 | 8.3
C=CCc1ccccc1OCC(O)CN1CCN(Cc2ccc3c(c2)OCO3)CC1 (stereo unspecified) | -16.2 | 87.1* | 92.2* | 6.6
CCN(CC)c1ccc(/C=N/NC(=O)c2cccc(S(=O)(=O)Nc3ccccc3OC)c2)c(O)c1 | -9.5 | 34.7* | 46.5* | -0.9
O=C(NC(c1ccc(Cl)cc1)c1c(O)ccc2ccccc12)c1ccccc1 (stereo unspecified) | -12.8 | 42.7* | 40.5 | -5.8
CCn1ncc(Br)c1C(=O)Nc1ccc(F)cc1F | 1.9 | 3.7 | 2.3 | 1.7
O=C(CCc1ccccc1)Nc1c(F)c(F)c(F)c(F)c1F | 33.2* | -36.3 | -77.5 | 16.4
Cc1oc2cc(O)ccc2c(=O)c1Oc1ccccc1 | -0.5 | -10.8 | -13.6 | 4.1
COc1ccc(OC)c(C(c2nnnn2C2CCCC2)N2CCc3ccccc3C2)c1 (stereo unspecified) | 20.5* | -4.6 | -16.7 | 18.4*
CCC(=O)N1CCN(c2ccccc2NC(=O)COc2cc(C)ccc2C(C)C)CC1 | 30.5* | -11.1 | -41.9 | 22.0*
O=C1Nc2ccccc2/C1=N\N=C\C1=C(N2CCOCC2)C(=C\c2ccccc2)/CC1 | -20.1 | 41.8* | 46.4* | -11.4
Cc1ccc(-c2nnn(CC(=O)N(CC(=O)NC(C)C)c3cnc4ccccc4c3)n2)o1 | 3.3 | 4.9 | 10.2 | 4.2
COc1ccc(-c2cc(-c3ccccc3)c(C#N)c(S(C)=O)n2)cc1 (stereo unspecified) | -18.3 | 76.1* | 72.0* | -0.5
OCCNCCCOc1cc(Cl)ccc1Cl | 5.2 | -1.3 | -7.8 | ·
Cc1ccc2c(c1)C(c1ccc([N+](=O)[O-])cc1)=NNC(c1ccc(Br)cc1)=N2 | 25.1* | 8.3 | -1.6 | 17.4*
CCCCNc1cc(C)nc(NCc2ccccc2)n1 | 30.6* | -0.1 | -35.9 | 29.0*
CCN(c1ccc(NC(=O)COC(=O)c2cccs2)cc1)C(C)C | 5.5 | 9.0 | 25.0 | 0.5
Cc1nc(N2CCOCC2)c2oc3ccccc3c2n1 | 5.2 | 1.2 | -8.0 | -1.6
CC1CC(C)CN(c2ncc3c(n2)CC(c2ccccc2)CC3=O)C1 (stereo unspecified) | 30.8* | -10.5 | -14.4 | 23.7*
O=C(NCc1ccc2c(c1)OCO2)c1cc(-c2ccccc2)on1 | -0.2 | 4.5 | -35.7 | 7.9
COc1ccc(/C=C2\SC(=S)N(CC3CCCO3)C2=O)cc1 (stereo unspecified) | · | 10.2 | 11.3 | ·
COc1ccc(CC(=O)Nc2nc3ccccc3[nH]2)cc1 | · | -6.4 | 6.6 | ·
CCc1ccc2c(c1)C(c1ccc([N+](=O)[O-])cc1)=NNC(c1ccc(Br)cc1)=N2 | 5.1 | 10.6 | -7.0 | 0.2
SMILES | NPY-Y1 antag | NPY-Y2 PAM-ag | NPY1 pot ag | NPY-Y2 antag
O=C(COc1ccccc1)Nc1nnc(-c2ccc3c(c2)CCCC3)o1 | 5.1 | -23.6 | -13.8 | 12.8
O=S(=O)(Nc1ncn[nH]1)c1ccc2ccccc2c1 | 8.2 | -28.4 | -59.4 | 10.7
O=C(NC1CCCCCCC1)C1c2ccccc2C(=O)N1Cc1ccco1 (stereo unspecified) | 11.3 | -28.1 | 5.7 | 13.1
CCCCCn1c(=N)n(CC(O)COc2ccccc2OC)c2ccccc21 (stereo unspecified) | 24.9* | -28.0 | -75.8 | 35.2*
COc1cccc(NC(=S)N(Cc2ccco2)C(C)c2ccco2)c1 (stereo unspecified) | -4.1 | 8.2 | -0.2 | 1.2
COc1ccc(NC(=O)Cc2nc3ccccc3[nH]2)cc1 | 13.0 | -22.8 | -48.8 | 22.1*
CN(C)/C=C(/C(=O)c1ccccc1Cl)S(=O)(=O)c1ccccc1 | 39.2* | -16.6 | -9.4 | 2.7
COc1cc(OC)cc(C(=O)N[C@H](C(=O)OCC(=O)Nc2cccc(F)c2)C(C)C)c1 | 6.5 | 3.3 | -26.1 | 3.0
COc1ccc2nc(NC(=S)NC(=O)c3ccco3)sc2c1 | 4.8 | -10.1 | -1.7 | ·
Cc1ccc(OCC(=O)Nc2ccc([N+](=O)[O-])cn2)cc1C | 24.5* | -8.2 | -32.6 | 9.1
Cc1ccc(C(C)C)c(OCCN(C)C)c1 | -2.0 | -21.6 | -3.1 | 5.6

Bioassay records (PubChem)
